Data as given in ChEMBL document CHEMBL1152843, “Synthesis of new series of 5,6-dihydro-4H-1,2-oxazines via hetero Diels-Alder reaction and evaluation of antimicrobial activity” (2009).
In brackets after ≈: the same amount, converted by molar mass.

What follows are compounds tested on Fusarium verticillioides (assay: Antifungal activity against Fusarium moniliforme at 20 ug after 48 hrs by cup diffusion method). Conditions: read-out: IZ.
Assay type: functional
Summary of the method: (§1)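 Cup diffusion on 9 cm plates seeded with 1 × 10⁶ cfu of fungi, with spores adjusted to at least 1 × 10⁶ cfu/ml in potato dextrose broth. Compound in DMF was placed in 5 mm agar cups and left 1 h to diffuse. Plates were incubated at 28 °C for 48 h and the inhibition zone read in mm. DMF was the negative control.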

| Compound | zone of inhibition at 20 µg/disc [mm] |
| --- | --- |
| COc1ccc(C2=NOC(CO)CC2)cc1 (configuration not stated) | 17.6 |
| c1cc2c(cc1CC1CCC(c3ccc4c(c3)CCC4)=NO1)OCO2 (configuration not stated) | 21.5 |
| ClCC1CCC(c2ccc3c(c2)CCC3)=NO1 (configuration not stated) | 34.5 |

These compounds were tested on Fusarium oxysporum (assay: Antifungal activity against Fusarium oxysporum at 20 ug after 48 hrs by cup diffusion method). Conditions: read-out: IZ.
Assay type: functional
Summary of the method: as §1

| Compound | zone of inhibition at 20 µg/disc [mm] |
| --- | --- |
| COc1ccc(C2=NOC(CO)CC2)cc1 (configuration not stated) | 19.5 |
| c1cc2c(cc1CC1CCC(c3ccc4c(c3)CCC4)=NO1)OCO2 (configuration not stated) | 26.7 |
| ClCC1CCC(c2ccc3c(c2)CCC3)=NO1 (configuration not stated) | 38.5 |

What follows are compounds tested on Aspergillus flavus (assay: Antifungal activity against Aspergillus flavus after 48 hrs by cup diffusion method). Conditions: not given.
Assay type: functional

| Compound | MIC [µg/mL] |
| --- | --- |
| COc1ccc(C2=NOC(CO)CC2)cc1 (configuration not stated) | 35 (≈ 158 µM) |
| c1cc2c(cc1CC1CCC(c3ccc4c(c3)CCC4)=NO1)OCO2 (configuration not stated) | 15 (≈ 44.7 µM) |
| ClCC1CCC(c2ccc3c(c2)CCC3)=NO1 (configuration not stated) | 10 (≈ 40 µM) |

The compounds below were run on Aspergillus niger (assay: Antifungal activity against Aspergillus niger after 48 hrs by cup diffusion method). Conditions: not given.
Assay type: functional

| Compound | MIC [µg/mL] |
| --- | --- |
| COc1ccc(C2=NOC(CO)CC2)cc1 (configuration not stated) | 40 (≈ 181 µM) |
| c1cc2c(cc1CC1CCC(c3ccc4c(c3)CCC4)=NO1)OCO2 (configuration not stated) | 20 (≈ 59.6 µM) |
| ClCC1CCC(c2ccc3c(c2)CCC3)=NO1 (configuration not stated) | 15 (≈ 60.1 µM) |

Each compound was assayed on Fusarium verticillioides (assay: Antifungal activity against Fusarium moniliforme after 48 hrs by cup diffusion method). Conditions: not given.
Assay type: functional

| Compound | MIC [µg/mL] |
| --- | --- |
| COc1ccc(C2=NOC(CO)CC2)cc1 (configuration not stated) | 35 (≈ 158 µM) |
| c1cc2c(cc1CC1CCC(c3ccc4c(c3)CCC4)=NO1)OCO2 (configuration not stated) | 20 (≈ 59.6 µM) |
| ClCC1CCC(c2ccc3c(c2)CCC3)=NO1 (configuration not stated) | 20 (≈ 80.1 µM) |

The compounds below were run on Fusarium oxysporum (assay: Antifungal activity against Fusarium oxysporum after 48 hrs by cup diffusion method). Conditions: not given.
Assay type: functional

| Compound | MIC [µg/mL] |
| --- | --- |
| COc1ccc(C2=NOC(CO)CC2)cc1 (configuration not stated) | 30 (≈ 136 µM) |
| c1cc2c(cc1CC1CCC(c3ccc4c(c3)CCC4)=NO1)OCO2 (configuration not stated) | 15 (≈ 44.7 µM) |
| ClCC1CCC(c2ccc3c(c2)CCC3)=NO1 (configuration not stated) | 10 (≈ 40 µM) |

What follows are compounds tested on Klebsiella pneumoniae (assay: Antibacterial activity against Klebsiella pneumoniae […] at 20 ug after 24 hrs by cup diffusion method). Conditions: not given.
Assay type: functional
Summary of the method: (§2)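 Agar cup diffusion. Plates of sterile medium in 9 cm dishes were seeded with 1 × 10⁵ cfu of bacteria, with the suspension adjusted to at least 1 × 10⁵ cfu/ml in nutrient broth. Compound in DMF was placed in 5 mm cups and pre-diffused for 1 h. Plates were incubated at 37 °C for 24 h and the inhibition zone measured in mm. DMF served as negative control.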

| Compound | inhibition zone (IZ) [mm] |
| --- | --- |
| GENTAMICIN | 17.5 |

Same assay, conditions: read-out: IZ

| Compound | zone of inhibition at 20 µg/disc [mm] |
| --- | --- |
| CC1(C)S[C@@H]2[C@H](NC(=O)Cc3ccccc3)C(=O)N2[C@H]1C(=O)O [PENICILLIN G] | 0 |
| COc1ccc(C2=NOC(CO)CC2)cc1 (configuration not stated) | 15.5 |
| c1cc2c(cc1CC1CCC(c3ccc4c(c3)CCC4)=NO1)OCO2 (configuration not stated) | 16.5 |
| ClCC1CCC(c2ccc3c(c2)CCC3)=NO1 (configuration not stated) | 25.8 |

What follows are compounds tested on Escherichia coli (assay: Antibacterial activity against Escherichia coli MTCC 443 at 20 ug after 24 hrs by cup diffusion method). Conditions: MTCC 443, 24 h, read-out: IZ.
Assay type: functional
Summary of the method: as §2

| Compound | zone of inhibition at 20 µg/disc [mm] |
| --- | --- |
| CC1(C)S[C@@H]2[C@H](NC(=O)Cc3ccccc3)C(=O)N2[C@H]1C(=O)O [PENICILLIN G] | 0 |
| COc1ccc(C2=NOC(CO)CC2)cc1 (configuration not stated) | 10.7 |
| c1cc2c(cc1CC1CCC(c3ccc4c(c3)CCC4)=NO1)OCO2 (configuration not stated) | 11.5 |
| ClCC1CCC(c2ccc3c(c2)CCC3)=NO1 (configuration not stated) | 11.8 |

The compounds below were run on Pseudomonas aeruginosa (assay: Antibacterial activity against Pseudomonas aeruginosa MTCC 1688 at 20 ug after 24 hrs by cup diffusion method). Conditions: MTCC 1688, 24 h, read-out: IZ.
Assay type: functional
Summary of the method: as §2

| Compound | zone of inhibition at 20 µg/disc [mm] |
| --- | --- |
| CC1(C)S[C@@H]2[C@H](NC(=O)Cc3ccccc3)C(=O)N2[C@H]1C(=O)O [PENICILLIN G] | 0 |
| COc1ccc(C2=NOC(CO)CC2)cc1 (configuration not stated) | 16.7 |
| c1cc2c(cc1CC1CCC(c3ccc4c(c3)CCC4)=NO1)OCO2 (configuration not stated) | 21.5 |
| ClCC1CCC(c2ccc3c(c2)CCC3)=NO1 (configuration not stated) | 34.5 |

These compounds were tested on Staphylococcus aureus (assay: Antibacterial activity against Staphylococcus aureus MTCC 737 at 20 ug after 24 hrs by cup diffusion method). Conditions: MTCC 737, 24 h, read-out: IZ.
Assay type: functional
Summary of the method: as §2

| Compound | zone of inhibition at 20 µg/disc [mm] |
| --- | --- |
| CC1(C)S[C@@H]2[C@H](NC(=O)Cc3ccccc3)C(=O)N2[C@H]1C(=O)O [PENICILLIN G] | 9.38 |
| COc1ccc(C2=NOC(CO)CC2)cc1 (configuration not stated) | 10.8 |
| c1cc2c(cc1CC1CCC(c3ccc4c(c3)CCC4)=NO1)OCO2 (configuration not stated) | 15.7 |
| ClCC1CCC(c2ccc3c(c2)CCC3)=NO1 (configuration not stated) | 13.5 |

What follows are compounds tested on Escherichia coli (assay: Antibacterial activity against Escherichia coli MTCC 443 after 24 hrs by cup diffusion method). Conditions: not given.
Assay type: functional

| Compound | MIC [µg/mL] |
| --- | --- |
| GENTAMICIN | 20 |

Same assay, conditions: MTCC 443, 24 h

| Compound | MIC [µg/mL] |
| --- | --- |
| COc1ccc(C2=NOC(CO)CC2)cc1 (configuration not stated) | 35 (≈ 158 µM) |
| c1cc2c(cc1CC1CCC(c3ccc4c(c3)CCC4)=NO1)OCO2 (configuration not stated) | 25 (≈ 74.5 µM) |
| ClCC1CCC(c2ccc3c(c2)CCC3)=NO1 (configuration not stated) | 20 (≈ 80.1 µM) |

The compounds below were run on Klebsiella pneumoniae (assay: Antibacterial activity against Klebsiella pneumoniae […] after 24 hrs by cup diffusion method). Conditions: not given.
Assay type: functional

| Compound | MIC [µg/mL] |
| --- | --- |
| GENTAMICIN | 15 |
| COc1ccc(C2=NOC(CO)CC2)cc1 (configuration not stated) | 25 (≈ 113 µM) |
| c1cc2c(cc1CC1CCC(c3ccc4c(c3)CCC4)=NO1)OCO2 (configuration not stated) | 15 (≈ 44.7 µM) |
| ClCC1CCC(c2ccc3c(c2)CCC3)=NO1 (configuration not stated) | 15 (≈ 60.1 µM) |

The compounds below were run on Pseudomonas aeruginosa (assay: Antibacterial activity against Pseudomonas aeruginosa MTCC 1688 after 24 hrs by cup diffusion method). Conditions: not given.
Assay type: functional

| Compound | MIC [µg/mL] |
| --- | --- |
| GENTAMICIN | 15 |

Same assay, conditions: MTCC 1688, 24 h

| Compound | MIC [µg/mL] |
| --- | --- |
| COc1ccc(C2=NOC(CO)CC2)cc1 (configuration not stated) | 20 (≈ 90.4 µM) |
| c1cc2c(cc1CC1CCC(c3ccc4c(c3)CCC4)=NO1)OCO2 (configuration not stated) | 15 (≈ 44.7 µM) |
| ClCC1CCC(c2ccc3c(c2)CCC3)=NO1 (configuration not stated) | 15 (≈ 60.1 µM) |

The compounds below were run on Staphylococcus aureus (assay: Antibacterial activity against Staphylococcus aureus MTCC 737 after 24 hrs by cup diffusion method). Conditions: not given.
Assay type: functional

| Compound | MIC [µg/mL] |
| --- | --- |
| GENTAMICIN | 15 |

Same assay, conditions: MTCC 737, 24 h

| Compound | MIC [µg/mL] |
| --- | --- |
| COc1ccc(C2=NOC(CO)CC2)cc1 (configuration not stated) | 20 (≈ 90.4 µM) |
| c1cc2c(cc1CC1CCC(c3ccc4c(c3)CCC4)=NO1)OCO2 (configuration not stated) | 10 (≈ 29.8 µM) |
| ClCC1CCC(c2ccc3c(c2)CCC3)=NO1 (configuration not stated) | 10 (≈ 40 µM) |

Each compound was assayed on Aspergillus flavus (assay: Antifungal activity against Aspergillus flavus at 20 ug after 48 hrs by cup diffusion method). Conditions: read-out: IZ.
Assay type: functional
Summary of the method: as §1

| Compound | zone of inhibition at 20 µg/disc [mm] |
| --- | --- |
| COc1ccc(C2=NOC(CO)CC2)cc1 (configuration not stated) | 7.83 |
| c1cc2c(cc1CC1CCC(c3ccc4c(c3)CCC4)=NO1)OCO2 (configuration not stated) | 20.7 |
| ClCC1CCC(c2ccc3c(c2)CCC3)=NO1 (configuration not stated) | 32.8 |

The compounds below were run on Aspergillus niger (assay: Antifungal activity against Aspergillus niger at 20 ug after 48 hrs by cup diffusion method). Conditions: read-out: IZ.
Assay type: functional
Summary of the method: as §1

| Compound | zone of inhibition at 20 µg/disc [mm] |
| --- | --- |
| COc1ccc(C2=NOC(CO)CC2)cc1 (configuration not stated) | 8.66 |
| c1cc2c(cc1CC1CCC(c3ccc4c(c3)CCC4)=NO1)OCO2 (configuration not stated) | 18.7 |
| ClCC1CCC(c2ccc3c(c2)CCC3)=NO1 (configuration not stated) | 28.8 |
